How the values were obtained:
[1] = melting temperature; fluorescence melt of hairpins on a sequencing array, two-state fit, raised by 9.35 °C to match UV melts; settings: sodium 0.088 M
Summary of the method: (§1)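 Hairpins were imaged by Cy3 fluorescence on a sequenced MiSeq flow cell with annealed Cy3 and quencher oligos, in 50 mM Na-HEPES pH 8.0, 25 mM NaCl, in 2.5 °C steps up to 60 °C. Bootstrapped two-state fits of normalised signals gave melting temperature and folding enthalpy. Four replicates were combined by inverse variance, and fitted temperatures were raised by 9.35 °C to match UV melts.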

[2] = folding enthalpy; higher = less favourable; fluorescence melt of hairpins on a sequencing array, two-state fit; settings: sodium 0.088 M
Summary of the method: as §1

Sequence	Tm [1] [°C]	folding enthalpy [2] [kcal/mol]
GCCCGCGAAAGCGATGGC ((((((....)))..)))	62	-19.8
GCCCGGCGAAAGCACGGC (((..((....))..)))	57.1	-13.3
GCCCGGCGAAAGCCAAGC ((..(((....)))..))	35.7	-10.7
GCCCGGCGAAAGCCCAGC ((..(((....)))..))	32.7	-9.79
GCCCGGCGAAAGCCCTGC ((..(((....)))..))	30.7	-8.41
GCCCGGCGAAAGCCGCGC ((.((((....)))).))	60.1	-17.4
GCCCGGCGAAAGCCGTGC ((.((((....)))).))	59.8	-13.9
GCCCGGCGAAAGCCTGGC (((.(((....))).)))	64.6	-25.8
GCCCGGCGAAAGCGGTGC ((.(.((....)).).))	56.5	-15.6
GCCCGGCGAAAGCTAGGC (((..((....))..)))	56.7	-21.5
GCCCGGCGAAAGCTCGGC (((..((....))..)))	52.7	-16.4
GCCCGGCGAAAGCTGCGC ((.(.((....)).).))	44.2	-17.6
GCCCGGGGAAACCCGAGC ((.((((....)))).))	52.9	-25.2
GCCCGGGGAAACTCGGGC (((((.(....).)))))	67.2	-37.5
GCCCGTACGAAAGTAGGC (((..(((....))))))	46.3	-17.9
GCCCGTGGAAACACGGAC (.(((((....))))).)	50.2	-14.5
GCCCTAACGAAAGTTGGC (((..(((....))))))	38.5	-20.7
GCCCTAGGAAACCAGGGC (((((.(....).)))))	52.5	-47
GCCCTAGGAAACTAGGGC (((((((....)))))))	67.5	-31.2
GCCCTAGGAAACTGGGGC ((((.((....)).))))	55.4	-33.7
GCCCTCCGAAAGGAGGC (((.(((....))))))	61.2	-11.9
GCCCTCGAAAGAGTGGGC ((((((....)))..)))	52.7	-25.6
GCCCTCGCGAAAGCGGGC (((..(((....))))))	59.6	-14.2

Sequence	Tm [1] [°C]	folding enthalpy [2] [kcal/mol]
GCCCTGCGAAAGCAGCGC ((.((((....)))).))	56.2	-17.5
GCCCTGCGAAAGCATCGC ((..(((....)))..))	33.6	-7.06
GCCCTGCGAAAGCGAGGC (((..((....))..)))	54.2	-11.5
GCCCTGCGAAAGCTGCGC ((.(.((....)).).))	40.2	-16.9
GCCCTGGGAAACCAGGAC (.(((((....))))).)	48.6	-13.7
GCCCTGGGAAACTGGGGC ((((..(....)..))))	51.5	-38
GCCCTTACGAAAGTAGGC (((..(((....))))))	39.1	-20.6
GCCCTTGGAAACAAGGAC (.(((((....))))).)	40.1	-17.5
GCCGAAACGAAAGTTGGC (((..(((....))))))	48	-22.3
GCCGAAGGAAACTTTGGC (((.(((....))).)))	51	-39.5
GCCGACCCGAAAGGGGGC (((..(((....))))))	55.7	-18.4
GCCGACGAAAGTCAAGGC ((((((....)))..)))	55.1	-31.1
GCCGACGAAAGTCACGGC ((((((....)))..)))	53.1	-26.8
GCCGACGAAAGTCGCGGC ((((((....)))..)))	59.2	-14.3
GCCGACGAAAGTCTGGGC ((((((....)))..)))	54.6	-27.6
GCCGACGGAAACGCCGAC (.((.((....)).)).)	36.4	-16.7
GCCGACGGAAACGCCGGC ((((.((....)).))))	63	-38.7
GCCGACGGAAACGTCGAC (.(((((....))))).)	55.4	-14.9
GCCGAGCGAAAGCACCGC ((.(.((....)).).))	38.5	-14.1
GCCGAGCGAAAGCACTGC ((.(.((....)).).))	36.4	-18.8
GCCGAGCGAAAGCGCCGC ((.(.((....)).).))	41.9	-12
GCCGAGCGAAAGCTATGC ((..(((....)))..))	38.8	-12.5
GCCGAGGGAAACCTCGAC (.(((((....))))).)	49.5	-14.1

Sequence	Tm [1] [°C]	folding enthalpy [2] [kcal/mol]
GCCGATACGAAAGTAGGC (((..(((....))))))	49.3	-33
GCCGATCGAAAGATAGGC (((.(((....))).)))	61	-41
GCCGATCGAAAGATGGC (((.(((....))))))	54.5	-26.7
GCCGATCGAAAGATGGGC (((.(((....))).)))	55.9	-40.4
GCCGATCGAAAGATTGGC (((.(((....))).)))	61.1	-45.5
GCCGATTCGAAAGAAGGC (((..(((....))))))	43.2	-28.9
GCCGCCGAAAGGCACGGC ((((((....)))..)))	62.6	-16.7
GCCGCCGAAAGGCTCGGC ((((((....)))..)))	56.7	-17.6
GCCGCCGGAAACGACGGC ((((.((....)).))))	67	-33.7
GCCGCCGGAAACGGCAGC ((.((((....)))).))	59.1	-15.9
GCCGCCGGAAACGGCGAC (.(((((....))))).)	60.9	-10.6
GCCGCCTCGAAAGAGGGC (((..(((....))))))	51.1	-8.74
GCCGCGACGAAAGTCGGC (((..(((....))))))	62.4	-9.47
GCCGCGCCGAAAGGCGGC (((..(((....))))))	67.6	-9.11
GCCGCGCGAAAGCCCAGC ((.(.((....)).).))	29.9	-12.7
GCCGCGCGAAAGCCTGGC (((..((....))..)))	53.8	-17.5
GCCGCGCGAAAGCGCTGC ((.((((....)))).))	61.5	-16.6
GCCGCGCGAAAGCTAGGC (((..((....))..)))	62.5	-28.2
GCCGCGGGAAACCGCAGC ((.((((....)))).))	59.3	-16.9
GCCGCGTCGAAAGACGGC (((..(((....))))))	56.9	-9.58
GCCGCTACGAAAGTAGGC (((..(((....))))))	51	-18
GCCGCTGGAAACGGTGGC (((.(.(....).).)))	51.7	-44.9
GCCGGAACGAAAGTTGGC (((..(((....))))))	47.4	-24.3

Sequence	Tm [1] [°C]	folding enthalpy [2] [kcal/mol]
GCCGGAGCGAAAGCTGGC (((..(((....))))))	55.4	-21.6
GCCGGAGGAAACTCCAGC ((.((((....)))).))	40.9	-23.8
GCCGGAGGAAACTTCGGC ((((.((....)).))))	56.3	-38.6
GCCGGCGAAAGCCACGGC ((((((....)))..)))	63.4	-21.5
GCCGGCGAAAGCCTTGGC ((((((....)))..)))	54.8	-20.8
GCCGGCGGAAACGCCGAC (.(((((....))))).)	59.4	-10.3
GCCGGGCGAAAGCCAAGC ((..(((....)))..))	46.8	-14.5
GCCGGGCGAAAGCCTAGC ((..(((....)))..))	44.1	-13.6
GCCGGGGGAAACCCTGGC (((.(((....))).)))	65.4	-40.9
GCCGGGTCGAAAGACGGC (((..(((....))))))	54.9	-31
GCCGGTCCGAAAGGAGGC (((..(((....))))))	48	-21.9
GCCGGTGCGAAAGCAGGC (((..(((....))))))	56.8	-17.1
GCCGGTGGAAACGTCGGC ((((..(....)..))))	52.3	-42
GCCGTAGGAAACCACGGC (((((.(....).)))))	54.4	-34.2
GCCGTAGGAAACTACAGC ((.((((....)))).))	39.6	-11.7
GCCGTCGAAAGACCCGGC ((((((....)))..)))	47.9	-18.3
GCCGTCGAAAGACCTGGC ((((((....)))..)))	44.7	-19.8
GCCGTCGAAAGACGAGGC ((((((....)))..)))	55.5	-17.8
GCCGTCGAAAGACTCGGC ((((((....)))..)))	48.8	-23.8
GCCGTCGAAAGACTTGGC ((((((....)))..)))	50.5	-17.2
GCCGTCGCGAAAGCGGGC (((..(((....))))))	54.5	-17.9

Reference: the array DNA melting data of Ke et al. (doi:10.1101/2024.01.08.574731)
